Screening results deposited in PubChem by Broad Institute.
Hits are enriched below; roughly 3.5% of the tested compounds scored in any of these assays.
PglD DTNB: PglD (C. jejuni) enzyme inhibition; purified PglD enzyme, DTNB colorimetric CoA detection; inhibition, % at 12.5 µM; hit rate 0.098% among 360,000; AID 602405; in the data active = inhibition above about 16%, passing the limit was not always enough; inconclusive = no clear call, values can overlap the other calls
HIV Env fusion: HIV envelope-mediated fusion inhibition. inhibition, % at 12.3 µM. HeLa-JRFL Env/CEM21 cell fusion, luciferase. hit rate 1.1% among 360,000;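 active = mean replicate inhibition score of at least 50 and every replicate individually at or above 50; inconclusive = only one of the two criteria met; inactive = mean below 50 and not all replicates reaching 50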;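 also: 0% = plate neutral controls and 100% = maraviroc near 300 nM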
Ecoli rRNA inh: inhibits bacterial ribosomal RNA function over humanized ribosomes. E. coli WT GFP vs humanized-ribosome RFP mutants, fluorescence, 24 h; hits give low values; DMSO median 0, no signal -100. GFP signal change (wild-type ribosome), % (no concentration beside the values). hit rate 1.6% among 350,000;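 active = significant combined selectivity score with lowered wild-type GFP, culture density cut under 30%, mutant RFP and density less affected; inactive = any of these conditions unmet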
PGC1a acetyl inh: lowers PGC1a acetylation signal in U2OS cells | AlphaScreen anti-acetyl-lysine; with virally co-expressed GCN5 acetyltransferase | inhibition, % at 15.6 µM | hit rate 0.17% among 350,000 | AID 651687;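 active = every replicate shows inhibition of at least 40%; inconclusive = mean inhibition at least 40% but some replicate below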;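 also: 0% = neutral control wells and 100% = positive control wells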
DENV2 CPE: inhibitors of DENV2 cytopathic effect | DENV2-infected cells, cytopathic effect rescue, plate reader | CPE inhibition, % at 9.99 µM | hit rate 1.7% among 350,000; in the data active = CPE inhibition above about 20%, passing the limit was not always enough; inconclusive = no clear call, values can overlap the other calls; tested in BHK-21 cells;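 also: 0% = median of neutral control wells and 100% = median of positive control wells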
FN deposit inh: fibronectin deposition inhibition. inhibition, % at 12.6 µM. AID 743247. hit rate 0.086% among 350,000. AH1F fibroblasts, Alexa488-fibronectin deposition fluorescence, overnight;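 active = mean inhibition across replicates of 30% or more, regardless of how many single replicates reach that level; inconclusive = mean under 30% yet at least half of replicates reach 30%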;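 also: positive control wells lacked labelled fibronectin entirely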
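Material – AH1F fibroblast monolayer, labelled fibronectin deposition · Reagent – labelled fibronectin 24 nM · Timing – 1 h adhesion, overnight exposure · Measured by – fluorescence at 485 nm excitation, 525 nm emission · Read-out – inhibition of fibronectin deposition signal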
Active calls of the source: *; ? = inconclusive; · = not tested or not shown; ! = a repeat was not active; [ ] = remark or other dose.

SMILES	PglD DTNB	HIV Env fusion	Ecoli rRNA inh	PGC1a acetyl inh	DENV2 CPE	FN deposit inh
CCOc1ccccc1N/C(=C(/C(Cl)=C(Cl)Cl)[N+](=O)[O-])n1cncn1	0	·	-25*	-1	·	·
Brc1ccc(/C=N/Nc2ccc3ccccc3n2)cc1	3	·	·	0	·	·
Cc1nc2ccccc2c2c1CC(C(C)(Cl)Br)O2 (centres undefined)	·	74*	-30*	1	0	-8
CN(C)CC(=O)N1CC[C@H]2[C@@H]1c1cc(-c3ccccc3F)ccc1N(C)[C@H]2CO	0	·	6	-4	22*	5
C[C@@H]1CN([C@@H](C)CO)C(=O)c2cc(NC(=O)c3ccccc3)ccc2O[C@@H](C)CCCCO[C@@H]1CN(C)CC1CCCCC1	5	1[16.7 µM]	2	0	5	-7
C[C@@H]1CN([C@H](C)CO)C(=O)Cc2cc(NC(=O)Nc3ccccc3)ccc2O[C@H]1CN(C)S(=O)(=O)c1cn(C)cn1	1	-121[16.7 µM]	2	-3	62*	·
C[C@H](CO)N1C[C@H](C)[C@@H](CN(C)Cc2ccc(C(F)(F)F)cc2)Oc2ccc(NS(=O)(=O)c3ccccc3)cc2C1=O	-4	·	-2	-4	10	·
CC[C@@]1(C(=O)OC)N[C@H](CN(C)C(=O)COc2ccccc2)[C@@H]2C(=O)N(Cc3ccccc3)C(=O)[C@@H]21	-5	69*	14	·	10	5
C(=C\c1sc(Nc2ccccc2)n[n+]1-c1ccccc1)/c1ccccc1	2	21	-3	-9	52*	6
C[C@H]1CN([C@@H](C)CO)C(=O)c2cc(-c3cccc(C(=O)N(C)C)c3)cnc2O[C@H]1CN(C)C	4	12[16.7 µM]	5	10	-5	4
O=c1[nH]nc(Sc2ncnc3sccc23)n1CCc1ccccc1	8	64*	·	·	·	4
C/C(=N\NC(=O)c1cc(-c2ccc(Cl)s2)[nH]n1)c1ccncc1	-1	4	-21*	11	-3	10
CCCCc1nn(-c2cc(Cl)ccc2OC)c2c1C(=O)CC(C)(C)C2	-3	57*	0	-17	43*	-7
Cc1ccc(S(=O)(=O)N(C)C[C@@H]2Oc3ccc(NC(=O)Cc4cn(C)c5ccccc45)cc3CC(=O)N([C@@H](C)CO)C[C@H]2C)cc1	-2	-6[16.7 µM]	-5	-24	-7	·
Cc1sc2ncnc(N3CCC(C(=O)Nc4cc(S(C)(=O)=O)ccc4Cl)CC3)c2c1C	3	92*	-3	·	9	1
C[C@H](CO)N1C[C@H](C)[C@@H](CN(C)Cc2ccncc2)OCCCC[C@H](C)Oc2ccc(NS(=O)(=O)c3ccc(F)cc3)cc2C1=O	-2	-13[16.7 µM]	-5	1	-6	-14
COc1ccc2c3c([nH]c2c1)[C@H](CO)N(C(=O)Nc1ccc(F)cc1)CC31CN(Cc2ccc(F)cc2)C1	·	·	-59	·	14	·
CC(=O)c1cccc(NC(=O)COC(=O)C2CCCN2C(=O)c2cccs2)c1 (centres undefined)	2	28	-18*	-32	-3	·
CC1Cc2nc(SCC(=O)c3ccccc3)n(Cc3ccccc3)c(=O)c2S1 (centres undefined)	-3	25	2	·	2	8
CCCn1c(=N)n(CC(O)COc2ccc(C)cc2)c2ccccc21 (centres undefined)	·	-72	-26*	30	41*	-20
C[C@@H]1CN([C@@H](C)CO)C(=O)c2cc(-c3ccc(F)cc3)cnc2O[C@@H]1CN(C)C(=O)NC1CCCC1	0	-6[16.7 µM]	3	-5	6	-11
C[C@@H]1CN([C@@H](C)CO)C(=O)c2cc(C#C[C@@H](C)O)cnc2O[C@H]1CN(C)CC1CCCCC1	-2	-2[16.7 µM]	4	-8	-3	-30
COc1ccc(C(=O)NCCNc2nc3c(C)cccc3cc2C#N)cc1OC	0	-5	6	6	29*	6
Cc1noc(C)c1NC(=O)N(C)C[C@@H]1OCCCC[C@H](C)Oc2ccc(NS(=O)(=O)c3ccc(Cl)cc3)cc2C(=O)N([C@@H](C)CO)C[C@H]1C	3	-228[16.7 µM]	-4	-7	-6	-15
C[C@@H]1CN([C@@H](C)CO)C(=O)c2cc(NC(=O)c3ccccc3)ccc2O[C@@H](C)CCCCO[C@@H]1CN(C)Cc1ccccc1	3	0[16.7 µM]	0	0	35*	-5
SMILES	PglD DTNB	HIV Env fusion	Ecoli rRNA inh	PGC1a acetyl inh	DENV2 CPE	FN deposit inh
C[C@H](CO)N1C[C@H](C)[C@@H](CN(C)C(=O)c2ccccc2)OCCCC[C@H](C)Oc2ccc(NC(=O)C3CCCCC3)cc2C1=O	-4	-7[16.7 µM]	-3	12	34*	·
Cc1ccccc1NC(=S)N1CCN(C(=O)c2ccco2)CC1	·	11	3	·	0	5
COc1ccc(C#Cc2ccc([C@H]3[C@@H](CO)N4C(=O)CN(C(=O)c5cccnc5)C[C@H]34)cc2)cc1	·	·	-1	-7	0	·
CNC[C@H]1OCCCC[C@H](C)Oc2ccc(NC(=O)Nc3ccc(OC)cc3)cc2C(=O)N([C@H](C)CO)C[C@@H]1C	6	-2[16.7 µM]	3	5	?	0
O=C(C1CCC1)N1CC[C@H]2[C@H](CO)Nc3ccc(Br)cc3[C@H]21	·	·	1	-3	9	4
CCOC(=O)[C@H]1[C@H]2COc3ccccc3[C@@H]2N2C(=O)[C@@H](CO)NC(=O)[C@@]12C	-3	1	2	·	29*	-5
CC(=NNC(=S)Nc1ccccc1Cl)c1ccccn1	·	63*	-12	17	-4	23
CC(C)C#Cc1ccc([C@@H]2[C@@H](CO)N3C(=O)CN(C(=O)NC4CCCCC4)C[C@@H]23)cc1	·	·	4	11	?	0
O=C1CCCCN1CC(=O)N1CCCC(Nc2ccc(F)c(F)c2)C1 (centres undefined)	-5	-4	1	15	11	6
Cc1[nH]c2ccccc2c1CC(=O)Nc1ccc(N(C)c2cccnc2)c(-c2ccc(F)c(F)c2)c1	·	-23	-4	·	84*	-9
COc1ccc(CC(=O)Oc2ccc(C)cc2Br)cc1OC	2	61*	-2	1	-1	·
O=C(Nc1ccc(S(=O)(=O)N2CCOCC2)cc1)c1ccc([N+](=O)[O-])o1	0	-166	-24*	-47	-12	9
COc1cccc(NC(=O)N2[C@@H]3CNC[C@H]2C3c2ccc(-c3cccc(C(=O)N(C)C)c3)cc2)c1 (some centres undefined)	·	·	4	-2	3	-2
CN1C(=O)c2cc(NC(=O)C3CCC3)ccc2OC[C@H]2O[C@@H](CC(=O)NCCc3ccncc3)CC[C@@H]21	·	·	-1	1	7	-2
CCCC(=O)Nc1ccc2c(c1)C(=O)N(C)[C@@H]1CC[C@@H](CC(=O)NCC3CC3)O[C@H]1CO2	5	·	2	-4	-7	-34
